Laboratory results: ChEMBL document CHEMBL1147330, “Cytotoxic and antimalarial bisbenzylisoquinoline alkaloids from Cyclea barbata” (1993)
Converted amounts (≈) assume the structure as drawn.

Experiments:
Type in all cases: functional
[1] = Cytotoxicity against human multidrug-resistant KBV1 cells; conditions: KB-V1, read-out: ED50 (the source's name)
P388 = assay: Cytotoxicity against mouse P388 cells; conditions: read-out: ED50 (the source's name)
[2] = Cytotoxicity against human multidrug-sensitive KB3 cells; conditions: read-out: ED50 (the source's name)
Plasmodium falciparum [3] = assay: Antimalarial activity against chloroquine-resistant Plasmodium falciparum W2 infected type A+ human erythrocytes by [3H]hypoxanthine uptake; conditions: read-out: ED50 (the source's name)
Procedure, shortened: (§1)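 P. falciparum (chloroquine-sensitive D-6, chloroquine-resistant W-2) in type A+ human erythrocytes, 6% hematocrit, RPMI-1640 with 32 mM NaHCO3, 25 mM HEPES, 10% heat-inactivated A+ human plasma; 5% O2/5% CO2/90% N2, 37°. Test compounds in duplicate at 125,000–3 ng/ml; quinine control 250–0.3 ng/ml. ED50 = 50% inhibition of parasite [3H]hypoxanthine incorporation vs zero-drug controls, by non-linear regression.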

Plasmodium falciparum [4] = assay: Antimalarial activity against chloroquine-sensitive Plasmodium falciparum D6 infected type A+ human erythrocytes by [3H]hypoxanthine uptake; conditions: read-out: ED50 (the source's name); procedure, shortened: as §1

Structure (SMILES) | EC50 [1] [mg/L] | EC50 (P388) [mg/L] | EC50 [2] [mg/L] | EC50 (Plasmodium falciparum [3]) [mg/L] | EC50 (Plasmodium falciparum [4]) [mg/L]
COc1ccc2cc1Oc1ccc(cc1)C[C@H]1c3cc(c(OC)cc3CCN1C)Oc1c(O)c(OC)cc3c1[C@@H](C2)N(C)CC3 | 11 (≈ 18.1 µM) | 0.36 (≈ 0.591 µM) | 3.4 (≈ 5.59 µM) | 0.078 (≈ 0.128 µM) | 0.0651 (≈ 0.107 µM)
COc1ccc2cc1Oc1ccc(cc1)C[C@H]1c3c(cc(OC)c(O)c3Oc3cc4c(cc3OC)CCN(C)[C@H]4C2)CCN1C | 4.4 (≈ 7.23 µM) | 0.57 (≈ 0.936 µM) | 2.2 (≈ 3.61 µM) | 0.0406 (≈ 0.0667 µM) | 0.029 (≈ 0.0476 µM)
C=C[C@H]1CN2CC[C@H]1C[C@H]2[C@H](O)c1ccnc2ccc(OC)cc12 [QUININE] | > 20 | > 5 | > 20 | 0.0308 (≈ 0.0949 µM) | 0.0076 (≈ 0.0234 µM)
COc1ccc2cc1Oc1ccc(cc1)C[C@H]1c3c(cc(OC)c(O)c3Oc3cc4c(cc3OC)CCN(C)[C@@H]4C2)CCN1C [HOMOAROMOLINE] | 15 (≈ 24.6 µM) | 0.31 (≈ 0.509 µM) | 3.6 (≈ 5.91 µM) | 0.451 (≈ 0.741 µM) | 0.232 (≈ 0.381 µM)
COc1ccc2cc1Oc1ccc(cc1)C[C@@H]1c3cc(c(OC)cc3CCN1C)Oc1c(O)c(OC)cc3c1[C@@H](C2)N(C)CC3 | 11 (≈ 18.1 µM) | 0.25 (≈ 0.411 µM) | 9.8 (≈ 16.1 µM) | 0.164 (≈ 0.269 µM) | 0.0527 (≈ 0.0866 µM)
COc1ccc2cc1Oc1ccc(cc1)C[C@H]1c3cc(c(OC)cc3CCN1C)Oc1c(OC)c(OC)cc3c1[C@H](C2)N(C)CC3 [FANCHININ] | 3.7 (≈ 5.94 µM) | 0.4 (≈ 0.642 µM) | 2.1 (≈ 3.37 µM) | 0.16 (≈ 0.257 µM) | 0.179 (≈ 0.287 µM)
